The source made the active and inactive calls. The calls are words filed in the database; no cut-off is given here.
Key:
[1] = biological target: T1, Fatty-acid amide hydrolase 1 (Homo sapiens) (UniProt O00519); assay: Irreversible inhibition of human recombinant FAAH using [3H]AEA as substrate incubated up to 90 mins by compound dilution method
T1 sequence (whole entry): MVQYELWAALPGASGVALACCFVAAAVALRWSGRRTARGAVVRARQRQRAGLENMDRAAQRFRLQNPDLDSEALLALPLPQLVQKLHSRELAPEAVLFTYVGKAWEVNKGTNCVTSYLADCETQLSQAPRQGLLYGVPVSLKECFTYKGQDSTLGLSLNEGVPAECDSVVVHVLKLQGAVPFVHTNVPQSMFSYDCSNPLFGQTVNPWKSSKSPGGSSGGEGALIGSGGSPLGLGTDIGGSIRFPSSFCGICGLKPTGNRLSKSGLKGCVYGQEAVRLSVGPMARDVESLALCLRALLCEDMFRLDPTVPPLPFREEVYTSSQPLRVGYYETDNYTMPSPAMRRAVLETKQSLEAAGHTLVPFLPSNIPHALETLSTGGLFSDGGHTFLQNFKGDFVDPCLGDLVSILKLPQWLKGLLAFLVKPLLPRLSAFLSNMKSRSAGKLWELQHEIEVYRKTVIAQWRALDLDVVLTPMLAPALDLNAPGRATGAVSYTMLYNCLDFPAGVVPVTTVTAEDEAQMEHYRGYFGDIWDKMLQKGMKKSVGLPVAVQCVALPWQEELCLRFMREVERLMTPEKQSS

[2] = biological target: T2, Fatty-acid amide hydrolase 1 (Homo sapiens, UniProt O00519); assay: Inhibition of human recombinant FAAH-mediated [3H]AEA hydrolysis after 10 mins by liquid scintillation assay
T2 sequence (O00519 whole entry): T1 sequence (whole entry)
Procedure, shortened: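 Human recombinant FAAH in 10 mM Tris–HCl, 1 mM EDTA, 0.1% BSA, pH 7.4, with compound in DMSO (DMSO controls) and [3H]-AEA (2 µM final), 37 °C for 10 min. Ice-cold chloroform/methanol stop, centrifugation, [3H]-ethanolamine in upper methanol/buffer phase counted by scintillation. Buffer-only blank subtracted; IC50 from three independent experiments.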

[3] = biological target: T3, Monoglyceride lipase (Homo sapiens) (UniProt Q99685); assay: Inhibition of human recombinant MAGL using [3H]-2-OG as substrate at 1 mM incubated for 30 mins at room temperature followed by incubation at 37 degC for 10 mins by liquid scintillation assay
T3 sequence (whole entry): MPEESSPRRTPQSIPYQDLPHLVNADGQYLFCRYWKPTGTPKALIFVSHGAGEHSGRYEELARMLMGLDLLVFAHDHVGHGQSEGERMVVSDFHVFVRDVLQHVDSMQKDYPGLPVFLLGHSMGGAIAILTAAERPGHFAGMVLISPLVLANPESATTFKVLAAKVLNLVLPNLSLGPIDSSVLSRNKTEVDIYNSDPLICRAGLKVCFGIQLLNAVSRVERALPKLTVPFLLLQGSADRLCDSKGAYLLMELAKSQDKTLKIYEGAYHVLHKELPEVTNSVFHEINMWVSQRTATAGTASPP

Homo sapiens = species on record: Homo sapiens; assay: Selectivity ratio of IC50 for human recombinant MAGL to IC50 for human recombinant FAAH
[4] = biological target: T1, Fatty-acid amide hydrolase 1 (Homo sapiens); assay: Competitive reversible inhibition of human recombinant FAAH using [3H]AEA as substrate incubated up to 90 mins by compound dilution method
Procedure, shortened: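 Wash-out: human recombinant FAAH (27.5 µg) preincubated 1 h at room temperature with inhibitor or DMSO in 15 µL, at concentrations inhibiting before but not after dilution; diluted 100-fold in assay buffer. Aliquots taken at 0, 30 and 90 min post-dilution, given [3H]-AEA (2 µM final), 37 °C for 30 min; stopped with chloroform/methanol; aqueous phase counted; buffer blank subtracted.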

Monoglyceride lipase = biological target: T4, Monoglyceride lipase (Homo sapiens, UniProt Q99685); assay: Inhibition of human recombinant MAGL using [3H]-2-OG as substrate incubated for 30 mins at room temperature followed by incubation at 37 degC for 10 mins by liquid scintillation assay
T4 sequence (Q99685 whole entry): T3 sequence (whole entry)
Procedure, shortened: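 Purified human recombinant MAGL in 10 mM Tris–HCl, 1 mM EDTA, 0.1% BSA, pH 8.0, with compound in DMSO (DMSO controls) and [3H]-2-OG (2 µM final). Preincubated 20 °C for 30 min, then 37 °C for 10 min. Ice-cold chloroform/methanol stop; lower chloroform phase counted by liquid scintillation; buffer-only blank subtracted.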

Row | SMILES | IC50 [2] [nM] | IC50 (Monoglyceride lipase) [nM] | other results
1 | NC(=O)c1cccc(-c2cccc(OC(=O)NC3CCCCC3)c2)c1 |  |  | inhibition [1]: Active
2 | C=CCNC(=S)N1C[C@@H]([C@@H](C)OC(=O)NCCc2ccccc2)C1=O | 959 |  | inhibition (INH) [3]: 25%
3 | C=CCOC(=O)N1C[C@@H]([C@@H](C)OC(=O)CCCc2ccccc2)C1=O | 3.65 | 10300 | Ratio IC50 (Homo sapiens): 2800; inhibition [4]: Active
4 | C=CCCC(=O)N1C[C@@H]([C@@H](C)OC(=O)CCCc2ccccc2)C1=O |  | 4060 | 
5 | C=CCNC(=O)N1C[C@@H]([C@@H](C)OC(=O)NCCc2ccccc2)C1=O | 28.6 |  | 
6 | CCCSC(=O)N1C[C@@H]([C@@H](C)OC(=O)CCCc2ccccc2)C1=O | 12.1 | 19000 | inhibition [4]: Active
7 | C=CCCC(=O)N1C[C@@H]([C@@H](C)OC(=O)COCc2ccccc2)C1=O | 30.9 |  | 
8 | C=CCOC(=O)N1C[C@@H]([C@@H](C)OC(=O)COCc2ccccc2)C1=O | 30.1 |  | 
9 | C=CCCC(=O)N1C[C@@H]([C@@H](C)OC(=O)NCCc2ccccc2)C1=O | 33.2 |  | 
10 | C=CCNC(=O)N1C[C@@H]([C@@H](C)OC(=O)CCCc2ccccc2)C1=O | 5.56 | 98400 | Ratio IC50 (Homo sapiens): 18000
11 | C=CCNC(=O)N1C[C@@H]([C@@H](C)OC(=O)COCc2ccccc2)C1=O | 70.9 | 56800 | 
12 | C=CCCC(=O)N1C[C@@H]([C@@H](C)OC(=O)CCCc2ccncc2)C1=O | 310 |  | 
13 | C=CCNC(=S)N1C[C@@H]([C@@H](C)OC(=O)COCc2ccccc2)C1=O | 1040 | 122000 | 
14 | C=CCNC(=S)N1C[C@@H]([C@@H](C)OC(=O)CCCc2ccccc2)C1=O | 146 |  | inhibition (INH) [3]: 60%
15 | O=C(CCCCCCc1ccccc1)c1nc2ncccc2o1 |  |  | inhibition [4]: Active
16 | C=CCOC(=O)N1C[C@@H]([C@@H](C)OC(=O)NCCc2ccccc2)C1=O | 12.1 |  | 

Reference: ChEMBL document CHEMBL2311346, “An unprecedented reversible mode of action of β-lactams for the inhibition of human fatty acid amide hydrolase (hFAAH)” (Eur J Med Chem, 2013)
